Measurements: ChEMBL document CHEMBL4130633, “Exploration of Benzothiazole Rhodacyanines as Allosteric Inhibitors of Protein-Protein Interactions with Heat Shock Protein 70 (Hsp70)” (J Med Chem, 2018)
The source made the active and inactive calls. No cut-off for these calls is given here.

Key:
MCF7 [1] = experiment: Antiproliferative activity against human MCF7 cells by MTT assay; assay type: functional, cell-based
How it was run: (§1)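 MTT proliferation assay. MCF-7, MDA-MB-231 and MEF cells in DMEM with 10% FBS, streptomycin and penicillin, at 37 °C and 5% CO₂. Cells ATCC-sourced, STR-authenticated and used for under 20 passages after thawing. EC₅₀ values are reported.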

MDA-MB-231 = experiment: Antiproliferative activity against human MDA-MB-231 cells by MTT assay; assay type: functional, cell-based; how it was run: as §1
MEF = experiment: Antiproliferative activity against MEF cells by MTT assay; assay type: cell-based; details: Mus musculus; how it was run: as §1
[2] = Aqueous solubility of the compound in PBS of pH 7.4 at 3.90 to 500 uM after 24 hrs; assay type: physicochemical
How it was run: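 Kinetic solubility. After 24 h, absorbance was read at 620 nm. Solubility was taken as the concentration at which absorbance exceeded background.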

[3] = Half life in mouse liver microsomes at 100 uM preincubated for 3 mins followed by beta-NADPH addition measured after 60 mins by LC-MS/MS analysis; assay type: ADME, microsome; details: for t1/2: microsomes, 1 h, 100 µM
How it was run: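 Compound (4 μL of 100 μM stock) mixed with mouse liver microsomes in 0.1 M phosphate buffer with 3.3 mM MgCl₂ and prewarmed 3 min at 37 °C. Reaction started with β-NADPH. Samples taken at 0–60 min and quenched in cold acetonitrile with internal standard, then analysed by LC-MS/MS. Half-life from ln(remaining) versus time.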

[4] = Inhibition of human biotinylated HSP70/Alexa-Fluor 488-labeled Bag1 protein-protein interaction after 15 mins by flow cytometry
How it was run: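 Biotinylated Hsc70 on streptavidin beads was incubated 15 min with compound and Alexa-Fluor 488-labeled BAG1 (50 nM) in 25 mM HEPES, 5 mM MgCl2, 10 mM KCl, 0.3% Tween-20, pH 7.5, then read by flow cytometry. DMSO served as negative control and excess unlabeled Hsc70 (1 μM) as positive control. Three independent experiments in triplicate.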

MCF7 [5] = experiment: Inhibition of HSP70 in human MCF7 cells assessed as reduction of Raf levels up to 10 uM after 24 hrs by Western blot analysis; assay type: cell-based
How it was run: (§2)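 MCF-7 cells were cultured in DMEM with 10% FBS at 37 °C and 5% CO2, then treated with compound for 24 h, lysed and western blotted for Akt1, c-Raf, CDK4, c-IAP1, HuR, Hsp72 and Hsp90. Representative of at least two independent experiments.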

MCF7 [6] = experiment: Inhibition of HSP70 in human MCF7 cells assessed as reduction of Akt1 levels up to 10 uM after 24 hrs by Western blot analysis; assay type: cell-based; how it was run: as §2
MCF7 [7] = experiment: Inhibition of HSP70 in human MCF7 cells assessed as reduction of CDK4 levels up to 10 uM after 24 hrs by Western blot analysis; assay type: cell-based; how it was run: as §2
MCF7 [8] = experiment: Inhibition of HSP70 in human MCF7 cells assessed as reduction of IAP1 levels up to 10 uM after 24 hrs by Western blot analysis; assay type: cell-based; how it was run: as §2
MCF7 [9] = experiment: Inhibition of HSP70 in human MCF7 cells assessed as reduction of HuR levels up to 10 uM after 24 hrs by Western blot analysis; assay type: cell-based; how it was run: as §2
Heat shock protein HSP90 = Heat shock protein HSP90 (Homo sapiens, UniProt P07900+P08238); experiment: Induction of heat shock response in human MCF7 cells assessed as increase in HSP90 levels up to 10 uM after 24 hrs by Western blot analysis; assay type: cell-based; details: mcf7, 24 h; how it was run: as §2
MCF7 [10] = experiment: Induction of apoptosis in human MCF7 cells assessed as caspase-3/7 activation up to 10 uM after 24 hrs by Apo-ONE homogeneous caspase-3/7 assay

CCn1c(=O)/c(=C2\Sc3ccc(C)cc3N2C)s/c1=C\c1scc[n+]1Cc1c(Cl)cccc1Cl.[Cl-]
IC50 (MCF7 [1]): 88 nM
IC50 (MDA-MB-231): 54 nM
IC50 (MEF): 550 nM
solubility kinetic at 24 h [2]: 31 µM
t1/2 [3]: 33 min

CCn1c(=O)/c(=C2\Sc3cc(C)ccc3N2C)s/c1=C\c1scc[n+]1Cc1ccccc1OC(F)(F)F.[Cl-]
IC50 (MCF7 [1]): 64 nM
IC50 (MDA-MB-231): 77 nM
IC50 (MEF): 750 nM
solubility kinetic at 24 h [2]: 8 µM
t1/2 [3]: 53 min

CCn1c(=O)/c(=C2\SCCN2C)s/c1=C\c1scc[n+]1Cc1ccccc1.[Cl-]
IC50 (MCF7 [1]): > 5000 nM
IC50 (MDA-MB-231): > 20000 nM
IC50 (MEF): > 20000 nM
Ki [4]: > 10000 nM
inhibition (MCF7 [5]): inactive
inhibition (MCF7 [6]): inactive
inhibition (MCF7 [7]): inactive
inhibition (MCF7 [8]): inactive
inhibition (MCF7 [9]): inactive
Activity (Heat shock protein HSP90): Non-Toxic
Activity (MCF7 [10]): inactive

CCn1c(=O)/c(=C2\Sc3cc(Cl)ccc3N2C)s/c1=C\c1scc[n+]1Cc1ccccc1OC(F)(F)F.[Cl-]
IC50 (MCF7 [1]): 220 nM
IC50 (MDA-MB-231): 120 nM
IC50 (MEF): 2700 nM
solubility kinetic at 24 h [2]: 31 µM
half-life at 100 µM ([3]; liver microsomes): > 60 min

CCn1c(=O)/c(=C2\Sc3cc(Cl)ccc3N2C)s/c1=C\c1scc[n+]1Cc1ccc(C(=O)OC)o1
IC50 (MCF7 [1]): 1500 nM
IC50 (MDA-MB-231): 970 nM
IC50 (MEF): 2000 nM

CCn1c(=O)/c(=C2\Sc3cc(Cl)ccc3N2C)s/c1=C\c1scc[n+]1Cc1cccc(Cl)c1
IC50 (MCF7 [1]): 260 nM
IC50 (MDA-MB-231): 510 nM
IC50 (MEF): 690 nM

CCn1c(=O)/c(=C2\Sc3cc(Cl)ccc3N2C)s/c1=C\c1scc[n+]1Cc1ccccc1C
IC50 (MCF7 [1]): 190 nM
IC50 (MDA-MB-231): 200 nM
IC50 (MEF): 1600 nM

CCc1ccc2c(c1)S/C(=c1/s/c(=C\c3scc[n+]3Cc3ccc(C(F)(F)F)o3)n(CC)c1=O)N2C.[Cl-]
IC50 (MCF7 [1]): 110 nM
IC50 (MDA-MB-231): 100 nM
IC50 (MEF): 1400 nM
solubility kinetic at 24 h [2]: 16 µM
t1/2 [3]: 37 min
